Screening data from PubChem BioAssay.
Most compounds without a hit are left out; they make up all but 1.9% or so of the library.
HCV NS3 hel inh: inhibitors of Hepatitis C virus NS3 helicase; NS3 helicase DNA unwinding, Cy5 molecular beacon fluorescence; inhibition, % at 10.9 µM; 0.56% of 290,000 active; AID 1800;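 active means inhibition above the mean of all tested compounds plus 3 SD, set per campaign, cut at about 35% in these data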;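 further: 0% = DMSO wells and 100% = thioflavine S control wells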
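test system = hepatitis C virus NS3 helicase domain fragment enzyme | reagent = annealed dual-labelled DNA beacon duplex, ATP-started | times = 1 h at 25 °C | detection = Cy5 fluorescence, 0 and 60 min reads | read-out basis = percent inhibition from t60/t0 fluorescence ratio | control set = DMSO and thioflavine S | replication = one well per compound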
FID counter: displaces DNA intercalator in HCV helicase counter-screen. AID 1845. inhibition, % at 7.9 µM. 0.17% of 290,000 active. DNA fluorescent intercalator displacement, fluorescence; in the data active means inhibition above about 37%;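 further: 0% = vehicle and 100% = reference compound; higher means more ethidium bromide displaced from hairpin DNA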
VIM-2 inh: blocks Pseudomonas aeruginosa VIM-2 metallo-beta-lactamase. purified VIM-2, nitrocefin hydrolysis, epi-absorbance fluorescence. inhibition, % at 5.6 µM. 0.89% of 290,000 active;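 active means inhibition above the mean of all tested compounds plus 3 SD, cutoff set per screening run, cut at about 7.5% in these data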;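 further: red hydrolysis product quenches plate fluorescence so inhibitors raise well fluorescence; 0% = enzyme with DMSO and 100% = DMSO without enzyme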
IMP-1 inh: inhibitors of Pseudomonas aeruginosa IMP-1 metallo-beta-lactamase; AID 1556; 0.45% of 290,000 active; purified IMP-1, nitrocefin hydrolysis, epi-absorbance fluorescence; inhibition, % at 5.6 µM;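 active means inhibition above the mean plus 3 SD of all compounds in the same screening run, cut at about 4.5% in these data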;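 further: 0% = IMP-1 with DMSO and 100% = DMSO wells lacking enzyme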
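assay system = purified recombinant IMP-1 metallo-beta-lactamase enzyme | schedule = 15 min preincubation plus 25 min reaction at 25 °C | signal = Epi-absorbance fluorescence, 480 nm excitation, 530 nm emission | read-out basis = percent inhibition from optical density relative to buffer-blank wells | controls = IMP-1 with DMSO as 0%, enzyme-free DMSO as 100%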
* = called active by the depositor; ! = not confirmed by another sample.

SMILES	HCV NS3 hel inh	FID counter	VIM-2 inh	IMP-1 inh
O=C(CSc1nnnn1-c1ccccc1)NC(=O)Nc1ccc2c(c1)OCCO2	-15	-5	1	5.6*
c1ccc(-c2nn3cnnc3c3ccccc23)cc1	-2	-9	11*	-2
COc1ccccc1Nc1c2c(nc3ccccc13)CCC2	-8	-8	9.4*	-4
Cc1ccc(CN(Cc2ccccc2)C(=S)Nc2ccccc2C)o1	-13	8	0	-3
O=C(OCCN1CCOCC1)c1cccnc1	-6	4	-1	8.4*!
CCN(CC)c1ccc2cc(C(N)=O)c(=N)oc2c1	16	-4	0	0
COc1cc(OC)c(N(C)S(=O)(=O)c2cccc(C(=O)NC3=NCCS3)c2)cc1Cl	-18	-23	-1	-2
CCOC(=O)c1c(C)n(C)c2ccc(OC)c([N+](=O)[O-])c12	-1	0	0	-2
Cc1cccn2c(=O)c3cc(C(=O)NCC4CCCO4)c(=N)n(CCc4ccccc4)c3nc12 (configuration not stated)	-2	5	0	-4
O=C(O)c1cccc(NC(=O)c2ccccc2NC(=O)c2cccc([N+](=O)[O-])c2)c1	4	-28	1	1
CCOC(=O)c1[nH]c2c(c1C)C(=O)CC(c1ccco1)C2 (configuration not stated)	13	-3	-2	-2
COc1cccc(C(=O)CC(=O)C(=O)Nc2cc(OC)ccc2OC)c1	30	-16	-4	-4
O=[N+]([O-])c1ccc(OCc2cnc(Cl)s2)c([N+](=O)[O-])c1	0	12	1	0
COc1cc(C(=O)NC(=S)Nc2nccs2)cc(OC)c1OC	12	-8	-2	-3
CCC(CC)C(=O)Nc1cccc(-c2ccc3nncn3n2)c1	1	-15	0	-2
CCn1c(=NC(=O)c2ccc(N3C(=O)CCC3=O)cc2)sc2c(OC)ccc(OC)c21	1	-9	-1	-1
O=S1(=O)CCOCCCN1Cc1ccccc1F	-7	-10	1	-1
CCN(C(=O)COC(=O)c1c(-c2ccccc2)noc1C)c1c(N)n(Cc2ccccc2)c(=O)[nH]c1=O	4	-38	0	-2
CN1CCN(C(=O)c2cnn3c(C(F)(F)F)cc(-c4cccs4)nc23)CC1	-3	4	8.6*	-4
Cc1ccc(OCCCCn2cnc3ccccc32)c(C)c1	-13	7	-2	6.6*
CCOC(=O)COc1ccc2c3c(c(=O)oc2c1C)CCC3	-9	-16	8.1*	-1
CC(C)CCNC(=O)c1cnn2c(C(F)(F)F)cc(-c3ccco3)nc12	4	-26	7	-5
CN(C)c1ncc(C2=C(Cl)C(=O)C(N3CCCC3)=C(Cl)C2=O)s1	30	-8	0	5.2*
CC1=NN(c2ccccc2)C(=O)C1N=Nc1ccc(C)cc1 (configuration not stated)	-3	2	3	-1
O=C(C1CCN(S(=O)(=O)c2ccccc2)CC1)N1CCCCCC1	0	-26	0	-1
SMILES	HCV NS3 hel inh	FID counter	VIM-2 inh	IMP-1 inh
COc1ccc(N2COC3c4cccc5cccc(c45)C32)cc1 (configuration not stated)	10	-11	1	4.7*
CCCN1C(=O)S/C(=C\c2ccc(N3CCOCC3)o2)C1=O	16	-32	-4	5.9*
COc1ccc(C(=O)C(CCC(CNC(C)(C)C)C(=O)c2ccc(OC)cc2)CNC(C)(C)C)cc1 (configuration not stated)	-64	43*	-2	-1
Cc1cc(C)n2c(Br)c(CSc3nc4ccccc4o3)nc2n1	1	-11	9.9*	2
CN(C)CCCNc1c2ccccc2nc2ccccc12	35	28	12*	-1
CCOC(=O)c1cc2occc2n1Cc1ccc(F)cc1	-1	-1	-3	24*
O=C(NC1CCCCC1)C(c1ccc(O)c(O)c1)N(C(=O)Cn1nnc2ccccc21)c1cccc(O)c1 (configuration not stated)	1	-24	1	11*
CCCCCCC(CC(=O)NCc1cccnc1)CC(=O)NCc1cccnc1	-3	-31	-1	-2
CC(C)CC(=O)Nc1c2c(nn1-c1ccc(F)cc1)CS(=O)(=O)C2	2	-3	-2	-2
CC(=O)c1cccc(Nc2c3c(nc4ccccc24)CCC3)c1	-6	7	10*	-1
Cc1ccc(OCc2cc(C(=O)N3CCc4sccc4C3)no2)cc1C	-4	-36	0	0
O=C(C1=C(O)C(=O)N(CCc2ccccc2)C1c1cccnc1)c1ccco1 (configuration not stated)	6	-29	4	5.9*
O=C(O)c1cccnc1C(=O)N1CCc2c([nH]c3ccccc23)C1C(F)(F)F (configuration not stated)	10	-13	9.4*	-3
CCOc1ccc(Nc2c3ccccc3nc3ccccc23)cc1	0	31	9.6*	-3
O=C(O)c1ccccc1OCc1ccccc1Br	4	-1	9.1*	1
COc1ccc(C2C(C(C)=O)=C(O)C(=O)N2c2nccs2)c(OC)c1 (configuration not stated)	4	-9	-2	-4
Cc1cc(N2CCN(C)CC2)nc2ccc(NC(=S)NCCN3CCc4ccccc4C3)cc12	-32	38*	1	-1
O=C1NC(=O)C2(CCCc3ccccc32)N1 (configuration not stated)	-2	0	-2	-4
O=C1OC(c2cccc([N+](=O)[O-])c2)C2(CCCC2)C(=O)C12CCCCC2 (configuration not stated)	-5	-2	-4	-4
COc1cc2nc(N3CCNCC3)nc(N)c2cc1OC	16	49*	1	0
CC1CCN(c2nc3ccc(C(=O)NCCCN4CCCCC4)cc3s2)CC1	-17	22	10*	-7
CN(CCO)c1ccc([N+](=O)[O-])cc1C(=O)O	2	4	1	-2
COc1cc(CC(=O)NCC2COc3ccccc3O2)cc(OC)c1OC (configuration not stated)	-1	-13	-2	-2
COc1cccc(NC(=O)c2ccc(NCCCN3CCC(C)CC3)c([N+](=O)[O-])c2)c1	-7	26	-1	1
CCn1c(SCC(=O)Nc2ccc(NC(C)=O)cc2)nc2c1c(=O)n(C)c(=O)n2C	2	-13	0	-1
CCOc1ccc(NC(=O)CCS(=O)(=O)c2ccc(Br)cc2)cc1	-13	-16	-3	16*
CN(C)CCNc1c2c(nc3ccccc13)CCC2	2	45*	2	1
CCC(C)(C)c1ccc(OCCCC[n+]2cccc(C)c2C)c(C(C)(C)CC)c1	-51	26	-2	-2
Cc1ccccc1NC(=O)c1cc2c(=O)n3cccc(C)c3nc2s1	1	-3	9.2*	-2
CN1CCN(c2ccc(NC(=O)c3cc([N+](=O)[O-])ccc3N3CCOCC3)cc2)CC1	-18	24	12*	-2
